Experimental data gathered from unrelated publications.
Compare with care: the assays were run in different laboratories.
Oprd1: Delta-type opioid receptor (Oprd1, Rattus norvegicus, UniProt P33533)
CTSB: Cathepsin B (CTSB, Homo sapiens, UniProt P07858)

SMILES	target	test	conditions	measurement	result
CC(C)N1CCC[C@H]1CNC(=O)c1cn(C2CCCC2)c(=O)c2c1c1ccccc1n2C	Platelet-activating factor receptor (PTAFR, Homo sapiens, UniProt P25105)	ligand displacement, radioligand	10 µM	inhibition	7%
C[C@@H](O)[C@@H]1CN([C@H](Cc2ccc3ccccc3c2)CN2CCC[C@H]2CN2CCNC[C@@H]2Cc2ccc3ccccc3c2)CCN1CCC12CC3CC(CC(C3)C1)C2	Oprd1	ligand displacement, radioligand	0.5 µM, 2 h, pH 7.5, cell membranes	remaining binding	100%
CN(C)C(=O)COC(=O)Cc1ccc(OC(=O)c2ccc(NC(=N)N)cc2)cc1	Ubiquitin carboxyl-terminal hydrolase 14 (USP14, Homo sapiens, UniProt P54578)	enzyme activity, inhibitor	10 µM	inhibition	0%
C#Cc1n[nH]c2c(-c3cn([C@@H](C)c4ccccc4)c(=O)[nH]c3=O)cc(F)cc12	Tyrosine-protein kinase ZAP-70 (ZAP70, Homo sapiens, UniProt P43403)	enzyme activity, inhibitor	0.1 µM	inhibition	2%
N=C(N)c1ccc2cc(OC(=O)c3ccc(N=C(N)N)cc3)ccc2c1	Dipeptidyl peptidase 9 (DPP9, Homo sapiens, UniProt Q86TI2)	enzyme activity, inhibitor	10 µM	inhibition	13%
COc1ncccc1-c1cnn2ccc(N3CCN(C(=O)OC(C)C)CC3)nc12	Serine/threonine-protein kinase TNNI3K (TNNI3K, Homo sapiens, UniProt Q59H18)	binding, competition with immobilised ligand	1 µM	remaining binding	60%
CC[C@H](NC(=O)OCc1ccccc1)C(=O)N[C@H](C(=O)N[C@@H](CC(C)C)C(=O)N(C)N(C#N)CCC(N)=O)C(C)(C)C	CTSB	enzyme activity, inhibitor	–	kon	8400 M⁻¹ s⁻¹
C#Cc1n[nH]c2c(-c3cn(C(C)c4ccccn4)c(=O)[nH]c3=O)cc(F)cc12 (stereo not shown)	Cyclin-dependent kinase 2, with cyclin E1 (CDK2, Homo sapiens, UniProt P24941)	enzyme activity, inhibitor	1 µM	inhibition	-13.7%
C[C@@H](O)[C@@H]1CN([C@H](Cc2ccc3ccccc3c2)CN2CCC[C@H]2CN2CCNC[C@@H]2Cc2ccc3ccccc3c2)CCN1CCc1ccc(Cl)c(Cl)c1	Oprd1	ligand displacement, radioligand	0.5 µM, 2 h, pH 7.5, cell membranes	remaining binding	105%
CCOC(=O)c1ccc(OC(=O)CCCCCNC(=N)N)cc1	CTSB	enzyme activity, inhibitor	10 µM	inhibition	0%
Cc1nn(C)cc1-c1nc2c(N3CCN(Cc4ccc(Cl)cc4)CC3)c(Cl)cnc2[nH]1	Mitogen-activated protein kinase kinase kinase kinase 1 (MAP4K1, Homo sapiens, UniProt Q92918)	binding, competition with immobilised ligand	1 µM	remaining binding	74%
CC[C@@H](C)[C@@H]1CN([C@@H](CC2CCCCC2)CN2CCC[C@H]2CN2CCNC[C@@H]2CO)CCN1CCC12CC3CC(CC(C3)C1)C2	Oprd1	ligand displacement, radioligand	0.5 µM, 2 h, pH 7.5, cell membranes	remaining binding	90%
Nc1ncc(-c2nc(N3CCOCC3)nc(N3CCOCC3)n2)c(C(F)F)n1	Mitogen-activated protein kinase 6 (MAPK6, Homo sapiens, UniProt Q16659)	binding, competition with immobilised ligand	10 µM	remaining binding	88%
CN1CCN(c2ccc(Nc3nccc(-c4cccc([N+](=O)[O-])c4)n3)cc2C(F)(F)F)CC1	Cyclin-dependent kinase 2 homolog (CRK2, Plasmodium falciparum, UniProt P61075)	cell-free assay	10 µM	remaining signal	93%
Oc1ccc(C[C@@H]2CN([C@H](Cc3ccc4ccccc4c3)CN3CCC[C@H]3CN3CCNC[C@@H]3Cc3ccc4ccccc4c3)CCN2CCC23CC4CC(CC(C4)C2)C3)cc1	Oprd1	ligand displacement, radioligand	0.5 µM, 2 h, pH 7.5, cell membranes	remaining binding	94.4%
CCN(CC)CCCC[C@H](NC(=O)[C@H](CC(C)C)NC(=O)[C@H](C)NC(=O)[C@H](Cc1ccccc1)NC(=O)c1ccc(C(C)(C)C)cc1)C(=O)N[C@@H](CO)C(=O)OC	Bromodomain-containing protein 7 (BRD7, Homo sapiens, UniProt Q9NPI1)	thermal stability, DSF	25 µM	ΔTm	0.08 °C
